Test results from ChEMBL document CHEMBL1126043, “Novel thiazolidine-2,4-diones as potent euglycemic agents” (1992).

Experiments:
Mus musculus [1] = test: In vivo euglycemic activity (administered by oral gavage) in C57/6J-ob/ob mice by normalization of blood glucose levels at a dose of 10 mg/kg.; assay type: functional
In short: (§1)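 Mice bled from retro-orbital sinus into tubes with 2% sodium heparin for baseline glucose, then dosed by oral gavage once daily for 4 days in 0.25% (w/v) methylcellulose in water, no pH adjustment (0.1 mL per 20 g). Bled 24 h after fourth dose. Samples centrifuged 2 min at 10000g. Plasma glucose measured by hexokinase UV method. Results scaled to vehicle (0%) and ciglitazone 50 mg/kg (100%).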

Mus musculus [2] = test: In vivo euglycemic activity of the compound (administered by oral gavage) in C57/6J-ob/ob mice is measured by normalization of blood glucose levels at a dose of 25(mg/kg); assay type: functional; in short: as §1
Mus musculus [3] = test: In vivo euglycemic activity of the compound (administered by oral gavage) in C57/6J-ob/ob mice is measured by normalization of blood glucose levels at a dose of 0.25(mg/kg); assay type: functional; in short: as §1
Mus musculus [4] = test: In vivo euglycemic activity of the compound (administered by oral gavage) in C57/6J-ob/ob mice is measured by normalization of blood glucose levels at a dose of 0.1(mg/kg); assay type: functional; in short: as §1
Mus musculus [5] = test: In vivo euglycemic activity (administered by oral gavage) in C57/6J-ob/ob mice by normalization of blood glucose levels at a dose of 0.5 mg/kg.; assay type: functional; in short: as §1
Mus musculus [6] = test: In vivo euglycemic activity (administered by oral gavage) in C57/6J-ob/ob mice by normalization of blood glucose levels at a dose of 1 mg/kg.; assay type: functional; in short: as §1
Mus musculus [7] = test: In vivo euglycemic activity of the compound (administered by oral gavage) in C57/6J-ob/ob mice is measured by normalization of blood glucose levels at a dose of 5(mg/kg)
Mus musculus [8] = test: In vivo euglycemic activity (administered by oral gavage) in C57/6J-ob/ob mice measured by normalization of blood glucose levels at a dose of 5 mg/kg.; assay type: functional
Mus musculus [9] = test: In vivo euglycemic activity of the compound (administered by oral gavage) in C57/6J-ob/ob mice is measured by normalization of blood glucose levels at a dose of 2.5(mg/kg); assay type: functional; in short: as §1
Mus musculus [10] = test: In vivo euglycemic activity of the compound (administered by oral gavage) in C57/6J-ob/ob mice is measured by normalization of blood glucose levels at a dose of 0.05(mg/kg); assay type: functional; in short: as §1
Mus musculus [11] = test: In vivo euglycemic activity of the compound (administered by oral gavage) in C57/6J-ob/ob mice is measured by normalization of blood glucose levels at a dose of 10(mg/kg).; assay type: functional; in short: as §1
Mus musculus [12] = test: In vivo euglycemic activity of the compound (administered by oral gavage) in C57/6J-ob/ob mice is measured by normalization of blood glucose levels at a dose of 1(mg/kg).; assay type: functional; in short: as §1
Mus musculus [13] = test: In vivo euglycemic activity of the compound (administered by oral gavage) in C57/6J-ob/ob mice is measured by normalization of blood glucose levels at a dose of 50(mg/kg); assay type: functional

Row | Compound | Normalization (Mus musculus [1]) [%] | Normalization (Mus musculus [2]) [%] | Normalization (Mus musculus [3]) [%] | Normalization (Mus musculus [5]) [%] | Normalization (Mus musculus [8]) [%] | further results
1 | O=C1NC(=O)C(Cc2ccc(C(=O)/C=C/c3ccc(-c4ccccc4)cc3)cc2)S1 (stereo not given) | 56 | 65 | – | – | – | –
2 | Cc1oc(-c2ccc(C(F)(F)F)cc2)nc1CCC(=O)c1ccc(CC2SC(=O)NC2=O)cc1 (stereo not given) | – | – | 81 | 69 | – | Normalization (Mus musculus [4]): 88%; Normalization (Mus musculus [6]): 86%
3 | COc1ccccc1/C=C/C(=O)c1ccc(CC2SC(=O)NC2=O)cc1 (stereo not given) | 66 | – | – | – | – | Normalization (Mus musculus [7]): 50%
4 | O=C1NC(=O)C(Cc2ccc(CCCc3ccccc3)cc2)S1 (stereo not given) | 77 | 73 | – | – | 46 | –
5 | Cc1ccc(-c2nc(C/C=C/c3ccc(CC4SC(=O)NC4=O)s3)c(C)o2)cc1 (stereo not given) | – | – | 64 | 73 | – | Normalization (Mus musculus [9]): 90%; Normalization (Mus musculus [6]): 98%
6 | Cc1oc(-c2ccccc2)nc1CCC(O)c1ccc(CC2SC(=O)NC2=O)cc1 (stereo not given) | – | – | 85 | 100 | – | Normalization (Mus musculus [4]): 93%; Normalization (Mus musculus [10]): 72%
7 | COCc1ccc(/C=C/C(=O)c2ccc(CC3SC(=O)NC3=O)cc2)cc1 (stereo not given) | – | 0 | – | – | – | –
8 | Cc1ccc(-c2nc(CCC(=O)c3ccc(CC4SC(=O)NC4=O)cc3)c(C)o2)o1 (stereo not given) | – | – | 87 | 68 | – | Normalization (Mus musculus [4]): 47%
9 | O=C1NC(=O)C(Cc2ccc(C(=O)/C=C/c3ccc(OCc4ccccc4)cc3)cc2)S1 (stereo not given) | 57 | 96 | – | – | 64 | –
10 | O=C1NC(=O)C(Cc2ccc(C(=O)/C=C/c3ccccc3)cc2)S1 (stereo not given) | 65 | 99 | – | – | 23 | –
11 | O=C1NC(=O)C(Cc2ccc(C(=O)/C=C/c3ccccc3O)cc2)S1 (stereo not given) | – | 0 | – | – | – | –
12 | Cc1ccc(-c2nc(CCC(=O)c3ccc(CC4SC(=O)NC4=O)cc3)co2)cc1 (stereo not given) | – | – | 15 | 0 | – | –
13 | COc1c(C)cc(-c2nc(CCC(=O)c3ccc(CC4SC(=O)NC4=O)cc3)c(C)o2)cc1C (stereo not given) | – | – | – | 100 | – | Normalization (Mus musculus [4]): 75%; Normalization (Mus musculus [6]): 100%
14 | O=C1NC(=O)C(Cc2ccc(C(=O)CCc3ccccc3)cc2)S1 (stereo not given) | 81 | 93 | – | – | 53 | –
15 | O=C1NC(=O)C(Cc2ccc(C(=O)COc3ccccc3)cc2)S1 (stereo not given) | – | – | – | – | – | Normalization (Mus musculus [11]): 7%
16 | Cc1oc(-c2ccccc2)nc1CCC(=O)c1ccc(CC2SC(=O)NC2=O)s1 (stereo not given) | – | – | – | – | 100 | Normalization (Mus musculus [9]): 99%; Normalization (Mus musculus [6]): 37%
17 | Cc1oc(-c2ccccc2)nc1C/C=C/c1ccc(CC2SC(=O)NC2=O)cc1 (stereo not given) | – | – | 74 | 84 | – | Normalization (Mus musculus [4]): 29%
18 | Cc1oc(-c2ccccc2)nc1CCC(=O)c1ccc(/C=C2\SC(=O)NC2=O)cc1 | – | – | – | 81 | – | Normalization (Mus musculus [4]): 43%; Normalization (Mus musculus [6]): 84%
19 | O=C1NC(=O)C(Cc2ccc(C(=O)CCc3coc(-c4ccccc4)n3)cc2)S1 (stereo not given) | – | – | 52 | 30 | – | –
20 | Cc1ccc(-c2nc(CCC(=O)c3ccc(CC4SC(=O)NC4=O)cc3)c(C)o2)cc1 (stereo not given) | – | – | 15 | 47 | – | Normalization (Mus musculus [12]): 47%
21 | Cc1oc(-c2cccs2)nc1CCC(=O)c1ccc(CC2SC(=O)NC2=O)cc1 (stereo not given) | – | – | 27 | 71 | – | Normalization (Mus musculus [6]): 84%
22 | O=C1NC(=O)C(Cc2ccc3c(c2)CCC(Cc2ccccc2)O3)S1 (stereo not given) | 70 | 91 | – | – | 48 | –
23 | O=C1NC(=O)C(Cc2ccc3c(c2)CCC(Cc2ccccc2)C3=O)S1 (stereo not given) | 54 | 47 | – | – | 39 | –
24 | CC1(COc2ccc(CC3SC(=O)NC3=O)cc2)CCCCC1 (stereo not given) [CIGLITAZONE] | – | – | – | – | – | Normalization (Mus musculus [13]): 100%
25 | Cc1oc(-c2ccccc2)nc1CCC(=O)c1ccc(CC2SC(=O)NC2=O)cc1 (stereo not given) [DARGLITAZONE] | 100 | – | 88 | 97 | 100 | Normalization (Mus musculus [9]): 88%; Normalization (Mus musculus [4]): 83%; Normalization (Mus musculus [6]): 100%
